# Measured values as given in ChEMBL document CHEMBL1145999, “Synthesis and Ca2+-mobilizing activity of purine-modified mimics of adenophostin A: a model for the adenophostin-Ins(1,4,5)P3 receptor interaction” (J Med Chem, 2003).
# Legend:
# [1] = species: Rattus norvegicus; experiment: Effective concentration causing half-maximal [Ca2+] release in rat hepatocytes; format: functional; conditions: Hepatocyte
# In short: (§1)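 Permeabilized rat hepatocytes loaded with 45Ca2+ to steady state for 5 min at 37 °C in cytosol-like medium (pH 7.0, free Ca2+ 200 nM) with ATP 1.5 mM, creatine phosphate/creatine phosphokinase and FCCP 10 µM. Thapsigargin 1.25 µM added; 30 s later, agonist for 60 s; store 45Ca2+ measured by rapid filtration. Four-parameter logistic fit gave maximal response, EC50, Hill slope. Means ± SEM.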
# [2] = species: Rattus norvegicus; experiment: The % of actively accumulated [Ca2+] released by a maximally effective concentration of the compound; format: functional; in short: as §1
# [3] = Hill coefficient was determined; format: functional; in short: as §1
# [4] = species: Rattus norvegicus; experiment: Potency for [Ca2+] release in rat hepatocytes with respect to compound 2; conditions: Hepatocyte
SMILES,EC50 [1] [nM],Max response [2] [%],Hill slope [3],relative potency [4]
O=P(O)(O)OC1[C@@H](OP(=O)(O)O)C(CO)O[C@@H](O[C@@H]2[C@H](OP(=O)(O)O)C(n3cnc4c(NC5CCCCC5)ncnc43)O[C@@H]2CO)[C@H]1O (some centres not stated),25,45,2.3,0.56
CNc1ncnc2c1ncn2C1O[C@H](CO)[C@H](O[C@@H]2OC(CO)[C@H](OP(=O)(O)O)C(OP(=O)(O)O)[C@@H]2O)[C@@H]1OP(=O)(O)O (some centres not stated),13,37,2.1,0.8
Nc1ncnc2c1ncn2C1O[C@H](CO)[C@H](O[C@@H]2OC(CO)[C@H](OP(=O)(O)O)C(OP(=O)(O)O)[C@@H]2O)[C@@H]1OP(=O)(O)O (some centres not stated),14,35,2.4,1
O=P(O)(O)OC1[C@@H](OP(=O)(O)O)C(CO)O[C@@H](O[C@@H]2[C@H](OP(=O)(O)O)C(n3cnc4c(NC5CCCC5)ncnc43)O[C@@H]2CO)[C@H]1O (some centres not stated),13,35,2.2,0.77
CNc1nc(OC)nc2c1ncn2C1O[C@H](CO)[C@H](O[C@@H]2OC(CO)[C@H](OP(=O)(O)O)C(OP(=O)(O)O)[C@@H]2O)[C@@H]1OP(=O)(O)O (some centres not stated),82,34,8.8,0.17
"O=P(O)(O)O[C@@H]1[C@H](O)[C@H](O)[C@@H](OP(=O)(O)O)[C@H](OP(=O)(O)O)[C@H]1O [INS(1,4,5)P3]",185,35,2.3,0.08
CN(C)c1ncnc2c1ncn2C1O[C@H](CO)[C@H](O[C@@H]2OC(CO)[C@H](OP(=O)(O)O)C(OP(=O)(O)O)[C@@H]2O)[C@@H]1OP(=O)(O)O (some centres not stated),19,39,2.1,0.82
COc1ncnc2c1ncn2C1O[C@H](CO)[C@H](O[C@@H]2OC(CO)[C@H](OP(=O)(O)O)C(OP(=O)(O)O)[C@@H]2O)[C@@H]1OP(=O)(O)O (some centres not stated),19,34,3.8,0.57
